INS-1E GSIS act – GLuc luminescence reporter in INS-1E cells, primary screen for activators of glucose-dependent secretion of insulin. activation, % at 16.6 µM. hit rate 0.61% among 370,000. INS-1E GLuc reporter insulin secretion, 2-3 h. AID 743287;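 active = lowest replicate activation of at least 40%, so every replicate reaches that level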
EWS-Fli inh – blocks EWS/Fli oncoprotein-driven transcription; AID 651661; A673 NR0B1-luciferase reporter, viability-normalised; hit rate 0.67% among 350,000; inhibition, % at 12.6 µM;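 active = mean inhibition of at least 50% after viability correction, with every replicate also passing that limit; inconclusive = mean reaches 50% but only one of two replicates passes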;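 note: firefly luciferase signal divided by Alamar Blue viability fluorescence both relative to DMSO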
PAX8 reporter – inhibitors of PAX8 transcriptional activity in RMG-I cells; RMG-I TPO-luciferase reporter, SteadyGlo, 24 h; inhibition, % at 12.6 µM; hit rate 1.2% among 360,000; AID 652154;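 active = mean replicate inhibition at least 60% with every replicate also reaching 60%; inconclusive = only one of the two criteria is met; inactive = mean below 60% and not all replicates reaching 60%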;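 note: luciferase light reporting Pax8 driven TPO promoter activity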
PGC1a acetyl inh – lowers PGC1a acetylation signal in U2OS cells; AlphaScreen anti-acetyl-lysine; with virally co-expressed GCN5 acetyltransferase; inhibition, % at 15.6 µM; hit rate 0.17% among 350,000;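 active = every replicate shows inhibition of at least 40%; inconclusive = mean inhibition at least 40% but some replicate below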
AF4-AF9 inh – inhibitors of human MLL-AF4/AF9 interaction; AlphaScreen, biotin-AF4 peptide binding to FLAG-AF9; inhibition, % at 10 µM; hit rate 0.47% among 350,000; AID 651704;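 active = every replicate reaching a set inhibition limit, whatever the replicate mean, cut at about 25% in these data; inconclusive = mean inhibition reaches that limit but some replicates miss it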
Target sequence (P42568 whole entry, looked up): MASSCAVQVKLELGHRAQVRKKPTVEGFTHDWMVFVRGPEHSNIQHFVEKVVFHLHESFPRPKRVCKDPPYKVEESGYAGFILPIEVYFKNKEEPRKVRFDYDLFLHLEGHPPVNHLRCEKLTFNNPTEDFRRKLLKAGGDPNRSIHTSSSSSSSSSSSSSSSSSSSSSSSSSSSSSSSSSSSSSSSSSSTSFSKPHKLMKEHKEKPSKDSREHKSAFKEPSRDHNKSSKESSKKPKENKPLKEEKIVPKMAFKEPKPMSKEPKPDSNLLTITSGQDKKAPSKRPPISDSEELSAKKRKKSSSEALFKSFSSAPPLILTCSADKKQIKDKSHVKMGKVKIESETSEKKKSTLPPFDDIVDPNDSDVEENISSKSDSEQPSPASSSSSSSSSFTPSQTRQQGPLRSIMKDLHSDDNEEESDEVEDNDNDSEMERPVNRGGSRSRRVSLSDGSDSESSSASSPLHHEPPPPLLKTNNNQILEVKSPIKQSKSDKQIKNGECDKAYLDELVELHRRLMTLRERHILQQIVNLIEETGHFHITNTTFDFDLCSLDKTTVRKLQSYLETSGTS
XiGFP reactiv – activators of X-chromosome reactivation in mouse fibroblasts. XiGFP mouse fibroblasts, % GFP-positive cells imaging, 3 d; cells co-treated with 5-aza-dC sensitizer; scaled so ellipticine positive control = 100%. hit rate 0.055% among 360,000. activation, % at 7.58 µM;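 active = mean normalized replicate activation at least 10% and every replicate at or above 10%; inconclusive = only one of the two criteria met; inactive = mean below 10% and not all replicates reach 10%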
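Material: SV40-immortalized XiGFP fibroblast cells, line 68-5-11 | Buffer or medium: DMEM containing 5-aza-dC | Dosing: One concentration, pinned | Times: 3 d treatment, 15 min room-temperature fixation | Controls: Ellipticine 6 µM positive control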
Each line names hits and unclear results; the compound was inactive in the other large screens. A selection: hits, their analogues and other compounds. The true share with any hit is near 2.1%.

Cc1ccc2[nH]c(=O)c(CN(CC3CCCO3)C(=O)c3cccs3)cc2c1 (centres undefined)	INS-1E GSIS act 156
CCCNC(=O)N1CC2(CN(C(=O)COC)C2)c2c(n(C)c3cc(OC)ccc23)[C@H]1CO	none (no result: PAX8 reporter)
CCCCCCc1cc2cc(C(=O)Nc3cccc(OC)c3)c(=O)oc2cc1O	INS-1E GSIS act 68 (no result: EWS-Fli inh, PGC1a acetyl inh, AF4-AF9 inh)
Cc1oc(-c2ccccc2)nc1C(=O)OCC(=O)NCc1ccccc1	none
C[C@H]1CN([C@@H](C)CO)C(=O)Cc2cc(NC(=O)Nc3cccc4ccccc34)ccc2O[C@@H]1CN(C)C(=O)Nc1ccc(F)cc1	none
CCC(C)(C)NC(=O)c1cc(C(=O)OC)cc([N+](=O)[O-])c1	none (no result: INS-1E GSIS act, EWS-Fli inh, AF4-AF9 inh, XiGFP reactiv)
C[C@H]1CN([C@@H](C)CO)C(=O)c2cc(NC(=O)Nc3cccc4ccccc34)ccc2O[C@H]1CN(C)Cc1ccc2c(c1)OCO2	none
CC(C)C[C@H](NC(=O)c1nc[nH]c1C(=O)N[C@@H](CCCCNC(=O)OC(C)(C)C)C(=O)OC(C)(C)C)C(=O)OCc1ccccc1	PAX8 reporter 82 (no result: INS-1E GSIS act)
CC(C)CC#Cc1ccc2c(c1)O[C@H](CN(C)Cc1ccccc1)[C@@H](C)CN([C@H](C)CO)S2(=O)=O	PGC1a acetyl inh 52 (no result: PAX8 reporter, AF4-AF9 inh)
CN(C(=O)c1ccc(C#N)cc1)c1nnc(-c2cnccn2)s1	INS-1E GSIS act 46 (no result: AF4-AF9 inh)
C[C@@H]1CCCCO[C@H](CN(C)C(=O)NC2CCCCC2)[C@H](C)CN([C@@H](C)CO)C(=O)c2cc(NS(=O)(=O)c3ccc(Cl)cc3)ccc2O1	PAX8 reporter 80
O=C(NC1CCCCC1)C(c1ccc2ncccc2c1)N(Cc1ccc(F)cc1)C(=O)c1ccc2c(c1)OCCO2 (centres undefined)	none (no result: PAX8 reporter, XiGFP reactiv)
CC1(C)N=C(N)N=C(N)N1c1ccc(Oc2ccc(Cl)cc2)c(Cl)c1	PAX8 reporter 60.3
Cc1ccc(NC(=O)c2scc3c2CCCC3)cc1	none (no result: PGC1a acetyl inh)
Cc1cccc(S(=O)(=O)N2CCCCN3[C@H](CO)[C@@H](c4ccc(C#C[C@H](C)O)cc4)[C@@H]3C2)c1	none
Cc1ccccc1OCC(=O)Nc1cccc(C(=O)O)c1	EWS-Fli inh 83, PAX8 reporter 93 (no result: PGC1a acetyl inh)
CCSc1ccc(C(=O)Nc2ccc(Br)cn2)cc1[N+](=O)[O-]	none (no result: PGC1a acetyl inh)
Cc1cc(Br)c(OCc2ccc(C(=O)N/N=C/c3ccc[nH]3)cc2)c(Br)c1	EWS-Fli inh 58, PAX8 reporter 95, PGC1a acetyl inh 87
O=C(N[C@@H]1CC[C@@H](CCNS(=O)(=O)c2ccc(F)cc2)O[C@H]1CO)c1cnccn1	none
O=CNc1ccc2c3c(cccc13)-c1ccccc1-2	XiGFP reactiv 54.6
CCOC(=O)CNC(=O)OC1CCN2Cc3ccccc3N=C12 (centres undefined)	PGC1a acetyl inh 78
COCC#Cc1cnc2c(c1)C(=O)N([C@H](C)CO)C[C@H](C)[C@@H](CN(C)Cc1ccc3c(c1)OCO3)O2	none
CCC(C)(C)c1ccc(OCCCC[n+]2ccc(C)cc2)c(C(C)(C)CC)c1	INS-1E GSIS act 560, PAX8 reporter 85 (no result: EWS-Fli inh, PGC1a acetyl inh, AF4-AF9 inh)
CC(C)CC#Cc1ccc([C@H]2[C@@H](CO)N3C(=O)CN(C(=O)c4cnccn4)C[C@H]23)cc1	none (no result: PAX8 reporter)
CN1[C@@H]2c3ccc(/C=C/c4ccccc4)c(=O)n3C[C@H]1[C@H](CO)[C@H]2C(=O)NC1CCCCC1	none
CCC(C)c1ccc(NC(=O)COC(=O)CCNC(=O)c2ccco2)cc1 (centres undefined)	none
CC(C)(C)c1ccc(-c2noc(CCC(=O)Nc3cccnc3)n2)cc1	PAX8 reporter 86.9
C[C@@H]1CCCCO[C@@H](CN(C)CC2CCCCC2)[C@H](C)CN([C@@H](C)CO)C(=O)c2cc(NC(=O)Nc3cccc4ccccc34)ccc2O1	EWS-Fli inh 94
Cn1c(=O)c(NCCO)c2c3c(cccc31)C(=O)c1ccccc1-2	none (no result: EWS-Fli inh, PAX8 reporter, AF4-AF9 inh, XiGFP reactiv)
O=C(NCC1CC1)[C@H]1[C@H](CO)[C@H]2Cn3c(ccc(-c4ccc(F)cc4)c3=O)[C@@H]1N2	none
CCc1nc(Sc2nnnn2-c2ccccc2)c2c3c(sc2n1)CCCC3	AF4-AF9 inh 46.7 (no result: PGC1a acetyl inh)
COc1ccc(/C=N/n2cnc3c([nH]c4ccc(C)cc43)c2=O)cc1CN1CCCC1	EWS-Fli inh 59.1
O=C(O)c1cncc(Br)c1	none (no result: PGC1a acetyl inh)
COC(=O)c1[nH]c2c(c1C)C(=O)CC(c1cc(OC)ccc1OC)C2 (centres undefined)	EWS-Fli inh 54
Cc1cccc(N=C2NN=C(c3ccc4c(c3)OCCO4)CS2)c1	none (no result: PAX8 reporter, XiGFP reactiv)
CN(C)CCCNC(=O)C[C@H]1C[C@H](C(=O)N2CCOCC2)[C@@]2(CCC3CCCC3)c3[nH]c4cc(-c5ccco5)ccc4c3CCN2C1=O	AF4-AF9 inh 41
On1ccccc1=S	INS-1E GSIS act 87, EWS-Fli inh 52, PAX8 reporter 100
CC[C@H]1C/C=C\CCNC(=O)CCC(=O)N1	none (no result: EWS-Fli inh, PAX8 reporter, PGC1a acetyl inh, AF4-AF9 inh)
NC(=O)[C@H]1[C@@H]2C(=O)O[C@@H](c3ccccc3)[C@@H](c3ccccc3)N2[C@@H](c2ccccc2OCCO)[C@]12C(=O)Nc1ccc(C#CC3(O)CCCCCC3)cc12	PAX8 reporter 103.1 (no result: INS-1E GSIS act, XiGFP reactiv)
C[C@H]1CN([C@@H](C)CO)C(=O)c2cc(NS(=O)(=O)c3cn(C)cn3)ccc2O[C@@H]1CN(C)CC1CC1	none
N#Cc1sc2nc(N3CCCCC3)c3c(c2c1N)CCCC3	INS-1E GSIS act 141 (no result: EWS-Fli inh, PAX8 reporter, AF4-AF9 inh, XiGFP reactiv)
C[C@@H]1CN([C@H](C)CO)C(=O)c2cccc(NC(=O)C3CCCCC3)c2O[C@H]1CN(C)C(=O)Nc1cccc2ccccc12	none
Cc1ccc(S(=O)(=O)N(C)C[C@@H]2OCCCC[C@H](C)Oc3ccc(NC(=O)Nc4ccc(F)cc4)cc3C(=O)N([C@H](C)CO)C[C@@H]2C)cc1	PAX8 reporter 60.7
COc1ccc(/C=N/n2cnc3c([nH]c4ccc(F)cc43)c2=O)cc1CN1CCCC1	EWS-Fli inh 56.5
C[C@@H]1CN([C@@H](C)CO)C(=O)c2cc(NC(=O)Nc3ccc4c(c3)OCO4)ccc2O[C@@H](C)CCCCO[C@@H]1CN(C)Cc1ccc(C(F)(F)F)cc1	none
Nc1ncnc2c1nc(Sc1ccc(Cl)cc1)n2[C@@H]1O[C@@H]2COP(=O)(O)O[C@H]2[C@H]1O	INS-1E GSIS act 64.1
COc1cccc(C#Cc2ccc3c(c2)O[C@@H](CN(C)C)[C@@H](C)CN([C@H](C)CO)S3(=O)=O)c1	none

From PubChem
